The text below walks through data of ChEMBL document CHEMBL4138113, “Novel propanamides as fatty acid amide hydrolase inhibitors” (Eur J Med Chem, 2017).

The target in experiment [1] is T1, Fatty-acid amide hydrolase 1 (Rattus norvegicus, UniProt P97612).
T1 sequence (P97612 whole entry): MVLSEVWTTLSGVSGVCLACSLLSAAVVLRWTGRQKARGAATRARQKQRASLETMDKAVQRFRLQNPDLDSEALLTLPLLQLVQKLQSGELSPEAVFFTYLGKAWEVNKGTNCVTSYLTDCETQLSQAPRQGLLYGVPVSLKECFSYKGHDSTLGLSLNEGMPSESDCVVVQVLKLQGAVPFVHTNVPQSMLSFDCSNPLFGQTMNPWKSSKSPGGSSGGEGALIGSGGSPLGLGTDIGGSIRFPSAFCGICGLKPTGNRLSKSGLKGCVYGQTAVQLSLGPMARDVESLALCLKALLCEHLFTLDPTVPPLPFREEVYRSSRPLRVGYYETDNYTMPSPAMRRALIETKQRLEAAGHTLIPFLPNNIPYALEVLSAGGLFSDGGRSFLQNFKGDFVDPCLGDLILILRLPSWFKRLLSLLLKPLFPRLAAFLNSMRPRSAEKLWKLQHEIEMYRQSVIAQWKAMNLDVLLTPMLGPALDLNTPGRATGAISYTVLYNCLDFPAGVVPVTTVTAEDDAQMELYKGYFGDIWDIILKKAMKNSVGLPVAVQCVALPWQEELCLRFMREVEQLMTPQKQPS
The experiment can be described thus: Competitive inhibition of rat brain FAAH using [3H]AEA as substrate after 10 mins by Dixon plot analysis. Summed up:
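Kinetic study in rat brain homogenate (1 µg protein per assay). [3H]AEA hydrolysis ran for 10 min at 37 °C in Tris-EDTA buffer, pH 7.4, with the AEA:fatty acid-free BSA ratio held at 1:~4.5 across substrate levels. Radioactivity was measured by charcoal separation and scintillation counting. Data were fitted to competitive, mixed-type and non-competitive models, and the best model was chosen by Akaike's criterion.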

Experiment [2] addresses T2, Fatty-acid amide hydrolase 1 (Homo sapiens, UniProt O00519).
T2 sequence (O00519 whole entry): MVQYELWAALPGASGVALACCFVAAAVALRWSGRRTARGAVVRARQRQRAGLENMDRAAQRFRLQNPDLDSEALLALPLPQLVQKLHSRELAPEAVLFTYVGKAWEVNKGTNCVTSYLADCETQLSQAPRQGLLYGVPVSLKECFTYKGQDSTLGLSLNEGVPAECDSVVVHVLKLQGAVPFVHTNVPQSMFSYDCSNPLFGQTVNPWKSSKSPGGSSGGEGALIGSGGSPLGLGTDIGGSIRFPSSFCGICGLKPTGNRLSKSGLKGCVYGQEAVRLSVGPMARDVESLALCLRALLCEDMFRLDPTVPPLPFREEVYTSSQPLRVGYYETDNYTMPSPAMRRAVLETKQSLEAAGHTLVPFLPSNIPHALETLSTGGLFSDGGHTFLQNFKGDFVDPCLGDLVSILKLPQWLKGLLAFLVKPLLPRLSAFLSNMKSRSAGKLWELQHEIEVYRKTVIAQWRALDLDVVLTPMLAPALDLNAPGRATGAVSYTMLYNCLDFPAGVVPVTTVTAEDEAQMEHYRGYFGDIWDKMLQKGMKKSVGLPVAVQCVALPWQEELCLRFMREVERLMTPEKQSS
The experiment can be described thus: Inhibition of FAAH (unknown origin) expressed in human HeLa cells using [3H]AEA as substrate after 2 hrs by liquid scintillation counting analysis. The format is cell-based.

For experiment [3], the target named is T3, Fatty-acid amide hydrolase 1 (Rattus norvegicus) (UniProt P97612).
T3 sequence (whole entry): T1 sequence (P97612 whole entry)
The experiment can be described thus: Inhibition of rat brain FAAH using [3H]AEA as substrate after 10 mins in presence of N-(3-Chloropyridin-2-yl)-2-(4-((2-(trifluoromethyl)pyridin-4-yl)amino)phenyl)propanamide by liquid scintillation counting analysis. In a few lines: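 Rat (Wistar or Sprague-Dawley) brain homogenate without cerebella, washed and pre-incubated 15 min at 37 °C to clear endogenous substrate. Compound (in ethanol or DMSO) was mixed with 1 µg protein on ice in 10 mM Tris-HCl, 1 mM EDTA, pH 7.4. Reaction used 0.5 µM [3H]AEA with fatty acid-free BSA for 10 min at 37 °C. It was stopped with charcoal/HCl, and supernatant tritium was counted. ≥5 half-log concentrations, ≥3 experiments; maximum inhibition = 100 − fitted bottom.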

SMILES strings stand for the structures. pIC50, pKi: −log10 of the molar value. Activity calls are given as the source filed them.

For the compound `Cc1cccnc1NC(=O)C(C)c1ccc(Nc2ccnc(C(F)(F)F)c2)cc1` (stereo not drawn), the negative-log Ki (pKi) in experiment [1] was 6.41. The compound also showed a negative-log IC50 (pIC50) in experiment [2] of 5.19 to 5.66. Moreover, the inhibition entry in experiment [3] is “Active”.
